According to ChEMBL document CHEMBL4251638, “Amino acid conjugated antimicrobial drugs: Synthesis, lipophilicity- activity relationship, antibacterial and urease inhibition activity” (Eur J Med Chem, 2018):
In brackets after ≈: the same amount, converted by molar mass. Activity calls are given as the source filed them. The calls are words filed in the database; no cut-off is given here.

What was measured:
Escherichia coli = assay: Antibacterial activity against Escherichia coli ATCC 25922 after overnight incubation by microbroth dilution method; format: functional
Summary of the method: (§1)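 Strains grown on nutrient agar, 37°C, 24 h. Inoculum from colony in nutrient broth, 24 h at 37°C, adjusted to McFarland 0.5, about 5 × 10^4 CFU/ml per well. DMSO stocks (4 mg/mL) serially diluted in nutrient broth to final 256 to 0.16 µg/mL. Incubated overnight at 37°C. MIC90 is the lowest concentration inhibiting growth. DMSO 1% final as negative control. Run in triplicate.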

[1] = Inhibition of Bacillus pasteurii urease using urea as substrate measured after 20 mins by phenol reagent based assay; parameters: species or system Sporosarcina pasteurii
Summary of the method: (§2)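 Indophenol method. Enzyme incubated with compound in buffer containing 100 mM urea at 30 °C for 20 min. Phenol reagent (1% w/v phenol, 0.005% w/v sodium nitroprusside) then alkali reagent (0.5% w/v NaOH, 0.1% v/v […]) added. Absorbance read at 630 nm as change per min. Thiourea was the reference inhibitor.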

Pseudomonas aeruginosa = assay: Antibacterial activity against Pseudomonas aeruginosa ATCC 15442 after overnight incubation by microbroth dilution method; format: functional; summary of the method: as §1
Salmonella typhimurium [2] = assay: Antibacterial activity against Salmonella typhimurium ATCC 14028 after overnight incubation by microbroth dilution method; format: functional, Salmonella enterica subsp. enterica serovar Typhimurium; conditions: Salmonella enterica
Staphylococcus aureus = assay: Antibacterial activity against Staphylococcus aureus ATCC 6538 after overnight incubation by microbroth dilution method; format: functional; summary of the method: as §1
Bacillus spizizenii = assay: Antibacterial activity against Bacillus subtilis ATCC 6633 after overnight incubation by microbroth dilution method; format: functional; summary of the method: as §1
Salmonella typhimurium [3] = conditions: Salmonella enterica subsp. enterica serovar Typhimurium; ATCC 14028
Sporosarcina pasteurii = assay: Inhibition of Bacillus pasteurii urease using urea as substrate measured after 20 mins by phenol reagent based assay relative to control; summary of the method: as §2

Structure (SMILES)	MIC90 (Escherichia coli)	IC50 [1] [µM]	MIC90 (Pseudomonas aeruginosa)	MIC90 (Salmonella typhimurium [2]) [µM]	MIC90 (Staphylococcus aureus)	MIC90 (Bacillus spizizenii)	MIC90 (Salmonella typhimurium [3])	inhibition (Sporosarcina pasteurii) [%]
COc1nc(NNC(=O)c2ccncc2)nc(OC(=O)C(N)Cc2ccccc2)n1 (configuration not stated)	52 µM (≈ 21.3 µg/mL)	31	65 µM (≈ 26.6 µg/mL)	78 (≈ 31.9 µg/mL)	104 µM (≈ 42.6 µg/mL)	156 µM (≈ 63.9 µg/mL)		
COc1nc(NNC(=O)c2ccncc2)nc(OC(=O)C(N)Cc2c[nH]c3ccccc23)n1 (configuration not stated)	36 µM (≈ 16.1 µg/mL)	37.3	60 µM (≈ 26.9 µg/mL)	36 (≈ 16.1 µg/mL)	47.5 µM (≈ 21.3 µg/mL)	71 µM (≈ 31.8 µg/mL)		
CC[C@H]1OC(=O)[C@H](C)[C@@H](O[C@H]2C[C@@](C)(OC)[C@@H](O)[C@H](C)O2)[C@H](C)[C@@H](O[C@@H]2O[C@H](C)C[C@H](N(C)C)[C@H]2O)[C@](C)(O)C[C@@H](C)/C(=N\OCOCCOC)[C@H](C)[C@@H](O)[C@]1(C)O [ROXITHROMYCIN]	0.6 µM (≈ 0.502 µg/mL)		0.3 µM (≈ 0.251 µg/mL)		0.6 µM (≈ 0.502 µg/mL)	0.6 µM (≈ 0.502 µg/mL)		
COc1nc(OCCn2c([N+](=O)[O-])cnc2C)nc(OC(=O)C(N)C(C)C)n1 (configuration not stated)	67.3 µM (≈ 26.6 µg/mL)	19.5	54 µM (≈ 21.4 µg/mL)	81 (≈ 32 µg/mL)	81 µM (≈ 32 µg/mL)	81 µM (≈ 32 µg/mL)		
COc1cc(Cc2cnc(N)nc2NC(=O)C(N)C(C)C)cc(OC)c1OC (configuration not stated)	164 µM (≈ 64 µg/mL)	52.4	137 µM (≈ 53.3 µg/mL)	219 (≈ 85.3 µg/mL)	82.2 µM (≈ 32 µg/mL)	68.3 µM (≈ 26.6 µg/mL)		
O=C(O)c1cn(C2CC2)c2cc(N3CCNCC3)c(F)cc2c1=O [CIPROFLOXACIN]	30.2 µM (≈ 10 µg/mL)		30.2 µM (≈ 10 µg/mL)		30.2 µM (≈ 10 µg/mL)	30.2 µM (≈ 10 µg/mL)		
COc1nc(OCCn2c([N+](=O)[O-])cnc2C)nc(OC(=O)C(N)Cc2c[nH]c3ccccc23)n1 (configuration not stated)	2 µM (≈ 0.965 µg/mL)	16.3	4 µM (≈ 1.93 µg/mL)	6.8 (≈ 3.28 µg/mL)	16.5 µM (≈ 7.96 µg/mL)	13 µM (≈ 6.27 µg/mL)		
COc1cc(Cc2cnc(N)nc2N)cc(OC)c1OC [TRIMETHOPRIM]	55.1 µM (≈ 16 µg/mL)				22.7 µM (≈ 6.59 µg/mL)			
NC(Cc1ccccc1)C(=O)NNC(=O)c1ccncc1 (configuration not stated)	inactive	21.1	inactive		inactive	inactive	inactive	
COc1cc(Cc2cnc(N)nc2NC(=O)C(N)Cc2c[nH]c3ccccc23)cc(OC)c1OC (configuration not stated)	67.1 µM (≈ 32 µg/mL)	35.1	67.1 µM (≈ 32 µg/mL)	55.8 (≈ 26.6 µg/mL)	134 µM (≈ 64 µg/mL)	224 µM (≈ 107 µg/mL)		
COc1nc(Nc2nc(N)ncc2Cc2cc(OC)c(OC)c(OC)c2)nc(OC(=O)C(N)Cc2ccccc2)n1 (configuration not stated)	47.3 µM (≈ 26.6 µg/mL)	13.8	28.4 µM (≈ 16 µg/mL)	56.8 (≈ 32 µg/mL)	303 µM (≈ 171 µg/mL)	228 µM (≈ 128 µg/mL)		
CC(C)C(N)C(=O)NNC(=O)c1ccncc1 (configuration not stated)	inactive	48.6	inactive		inactive	inactive	inactive	
COc1nc(OC(=O)C(N)C(C)C)nc(Oc2c(OC)cc(Cc3cnc(N)nc3N)cc2OC)n1 (configuration not stated)	6.6 µM (≈ 3.3 µg/mL)	6.23	6.6 µM (≈ 3.3 µg/mL)	15.9 (≈ 7.96 µg/mL)	10.6 µM (≈ 5.31 µg/mL)	7.9 µM (≈ 3.95 µg/mL)		
COc1cc(Cc2cnc(N)nc2NC(=O)C(N)Cc2ccccc2)cc(OC)c1OC (configuration not stated)	73.1 µM (≈ 32 µg/mL)	31.3	73.1 µM (≈ 32 µg/mL)	97.4 (≈ 42.6 µg/mL)	244 µM (≈ 107 µg/mL)	244 µM (≈ 107 µg/mL)		
Cc1ncc([N+](=O)[O-])n1CCOC(=O)C(N)Cc1ccccc1 (configuration not stated)	201 µM (≈ 64 µg/mL)	27.4	268 µM (≈ 85.3 µg/mL)	201 (≈ 64 µg/mL)	50.3 µM (≈ 16 µg/mL)	83.6 µM (≈ 26.6 µg/mL)		
COc1nc(OCCn2c([N+](=O)[O-])cnc2C)nc(OC(=O)C(N)Cc2ccccc2)n1 (configuration not stated)	7.4 µM (≈ 3.28 µg/mL)	11.4	9 µM (≈ 3.99 µg/mL)	18 (≈ 7.98 µg/mL)	24 µM (≈ 10.6 µg/mL)	18 µM (≈ 7.98 µg/mL)		
COc1nc(OC(=O)C(N)Cc2c[nH]c3ccccc23)nc(Oc2c(OC)cc(Cc3cnc(N)nc3N)cc2OC)n1 (configuration not stated)	1.1 µM (≈ 0.646 µg/mL)	11.5	1.4 µM (≈ 0.823 µg/mL)	2.3 (≈ 1.35 µg/mL)	3.4 µM (≈ 2 µg/mL)	6.8 µM (≈ 4 µg/mL)		
NC(N)=S [THIOUREA]		21						
Cc1ncc([N+](=O)[O-])n1CCOC(=O)C(N)Cc1c[nH]c2ccccc12 (configuration not stated)	74.4 µM (≈ 26.6 µg/mL)	13.6	119 µM (≈ 42.6 µg/mL)	89.5 (≈ 32 µg/mL)	179 µM (≈ 64 µg/mL)	239 µM (≈ 85.4 µg/mL)		
COc1nc(Nc2nc(N)ncc2Cc2cc(OC)c(OC)c(OC)c2)nc(OC(=O)C(N)Cc2c[nH]c3ccccc23)n1 (configuration not stated)	53.2 µM (≈ 32 µg/mL)	12	53.2 µM (≈ 32 µg/mL)	53.2 (≈ 32 µg/mL)	213 µM (≈ 128 µg/mL)	213 µM (≈ 128 µg/mL)		
COc1nc(OC(=O)C(N)Cc2ccccc2)nc(Oc2c(OC)cc(Cc3cnc(N)nc3N)cc2OC)n1 (configuration not stated)	3.6 µM (≈ 1.97 µg/mL)	8.33	6 µM (≈ 3.29 µg/mL)	7.3 (≈ 4 µg/mL)	12 µM (≈ 6.58 µg/mL)	19.3 µM (≈ 10.6 µg/mL)		
NNC(=O)c1ccncc1	inactive		inactive		inactive	inactive	inactive	
Cc1ncc([N+](=O)[O-])n1CCOC(=O)C(N)C(C)C (configuration not stated)	473 µM (≈ 128 µg/mL)	29.5	474 µM (≈ 128 µg/mL)	632 (≈ 171 µg/mL)	118 µM (≈ 32 µg/mL)	158 µM (≈ 42.7 µg/mL)		
COc1nc(NNC(=O)c2ccncc2)nc(OC(=O)C(N)C(C)C)n1 (configuration not stated)	59 µM (≈ 21.3 µg/mL)	29.3	74 µM (≈ 26.7 µg/mL)	74 (≈ 26.7 µg/mL)	118 µM (≈ 42.6 µg/mL)	177 µM (≈ 64 µg/mL)		
Cc1ncc([N+](=O)[O-])n1CCO	inactive		inactive		inactive	inactive		13
NC(Cc1c[nH]c2ccccc12)C(=O)NNC(=O)c1ccncc1 (configuration not stated)	528 µM (≈ 171 µg/mL)	37	660 µM (≈ 213 µg/mL)	792 (≈ 256 µg/mL)	98.9 µM (≈ 32 µg/mL)	98.9 µM (≈ 32 µg/mL)		
COc1nc(Nc2nc(N)ncc2Cc2cc(OC)c(OC)c(OC)c2)nc(OC(=O)C(N)C(C)C)n1 (configuration not stated)	62.2 µM (≈ 32 µg/mL)	19.3	51.7 µM (≈ 26.6 µg/mL)	82.8 (≈ 42.6 µg/mL)	166 µM (≈ 85.3 µg/mL)	124 µM (≈ 64 µg/mL)		
